Laboratory results taken from ChEMBL document CHEMBL1130209, “A novel series of 2,5-substituted tryptamine derivatives as vascular 5HT1B/1D receptor antagonists” (J Med Chem, 1997).

Key:
[1] = The dissociation equilibrium constant (pKB=-log KB) of compound was determined against the Muscarinic acetylcholine receptor M3 in the guinea pig trachea.; details: Cavia porcellus
[2] = target: 5-hydroxytryptamine receptor 7 (Homo sapiens) (UniProt P34969); experiment: The dissociation equilibrium constant (pKB=-log KB) of compound was determined against the vascular 5-hydroxytryptamine 7 receptor in the endothelium denuded rabbit jugular vein.; details: Oryctolagus cuniculus; target entry is the homologue from another species
[3] = target: Adrenergic receptor alpha-1 (Homo sapiens) (UniProt P35348+P25100+P35368); experiment: The dissociation equilibrium constant (pKB=-log KB) of compound was determined against the Alpha-1 adrenergic receptor in the rabbit thoracic aorta; type: tissue-based; details: Oryctolagus cuniculus, target entry is the homologue from another species
Method in brief: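 Rabbit thoracic aorta rings (3 mm) given pargyline 500 μM for 30 min and tensioned twice to 3.0 g. L-phenylephrine 10 μM checks viability and gives the reference contracture. After washout, test compound at 30 μM for 60 min, then a cumulative L-phenylephrine curve.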

Adrenergic receptor beta = Adrenergic receptor beta (Rattus norvegicus, UniProt P18090+P10608+P26255); experiment: Affinity pKi for Beta adrenergic receptor was measured in rat cortex homogenates
Method in brief: (§1)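 Competition binding with rat cortex homogenate: radioligand near its KD plus a wide range of test drug concentrations in duplicate, 30 min at 27 °C. Buffer 50 mM TRIS-HCl, 5 mM CaCl₂, 0.1% (w/v) ascorbate, 10 mM pargyline. Nonspecific binding defined with excess cold 5HT. Rapid filtration with ice-cold buffer wash, liquid scintillation count. pKi is the mean of at least three estimates.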

D(1A) dopamine receptor = D(1A) dopamine receptor (Rattus norvegicus, UniProt P18901); experiment: Affinity pKi for Dopamine receptor D1 was measured in rat cortex homogenates.; type: tissue-based
Method in brief: as §1

D(2) dopamine receptor = D(2) dopamine receptor (Rattus norvegicus, UniProt P61169); experiment: Affinity pKi for Dopamine receptor D2 was measured in rat cortex homogenates; type: tissue-based
Method in brief: as §1

[4] = target: T1, 5-hydroxytryptamine receptor 1A (Rattus norvegicus, UniProt P19327); experiment: Affinity pKi for 5-hydroxytryptamine 1A receptor was measured in rat cortex homogenates.; type: tissue-based
T1 sequence (P19327 whole entry): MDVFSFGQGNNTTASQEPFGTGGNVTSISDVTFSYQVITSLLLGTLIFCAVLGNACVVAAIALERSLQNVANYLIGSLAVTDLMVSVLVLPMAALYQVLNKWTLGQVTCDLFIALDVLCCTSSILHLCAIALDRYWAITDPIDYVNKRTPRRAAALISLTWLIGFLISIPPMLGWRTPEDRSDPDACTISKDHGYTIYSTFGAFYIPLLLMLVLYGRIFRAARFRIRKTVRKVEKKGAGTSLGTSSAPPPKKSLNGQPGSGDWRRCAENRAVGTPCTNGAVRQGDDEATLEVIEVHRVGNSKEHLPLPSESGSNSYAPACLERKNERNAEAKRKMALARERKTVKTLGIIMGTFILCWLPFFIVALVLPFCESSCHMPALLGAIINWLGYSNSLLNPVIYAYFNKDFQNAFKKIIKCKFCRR
Method in brief: as §1

[5] = target: T2, Adrenergic receptor alpha-2 (Rattus norvegicus, UniProt P22086+P19328+P22909); experiment: Affinity pKi for Alpha-2 adrenergic receptor was measured in rat cortex homogenates.; type: tissue-based
T2 sequence (P22086 whole entry): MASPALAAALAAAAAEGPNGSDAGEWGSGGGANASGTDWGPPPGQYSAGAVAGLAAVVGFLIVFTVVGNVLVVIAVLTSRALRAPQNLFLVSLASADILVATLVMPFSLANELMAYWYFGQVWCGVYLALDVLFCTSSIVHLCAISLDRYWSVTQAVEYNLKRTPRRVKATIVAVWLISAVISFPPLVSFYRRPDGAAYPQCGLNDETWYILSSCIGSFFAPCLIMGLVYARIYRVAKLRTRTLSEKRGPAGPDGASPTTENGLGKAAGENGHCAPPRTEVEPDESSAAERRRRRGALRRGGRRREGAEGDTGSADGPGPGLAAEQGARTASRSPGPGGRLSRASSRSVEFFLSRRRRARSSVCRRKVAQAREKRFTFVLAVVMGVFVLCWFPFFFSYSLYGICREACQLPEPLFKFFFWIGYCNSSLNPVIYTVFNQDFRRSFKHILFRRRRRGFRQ
T2 sequence (P19328 whole entry): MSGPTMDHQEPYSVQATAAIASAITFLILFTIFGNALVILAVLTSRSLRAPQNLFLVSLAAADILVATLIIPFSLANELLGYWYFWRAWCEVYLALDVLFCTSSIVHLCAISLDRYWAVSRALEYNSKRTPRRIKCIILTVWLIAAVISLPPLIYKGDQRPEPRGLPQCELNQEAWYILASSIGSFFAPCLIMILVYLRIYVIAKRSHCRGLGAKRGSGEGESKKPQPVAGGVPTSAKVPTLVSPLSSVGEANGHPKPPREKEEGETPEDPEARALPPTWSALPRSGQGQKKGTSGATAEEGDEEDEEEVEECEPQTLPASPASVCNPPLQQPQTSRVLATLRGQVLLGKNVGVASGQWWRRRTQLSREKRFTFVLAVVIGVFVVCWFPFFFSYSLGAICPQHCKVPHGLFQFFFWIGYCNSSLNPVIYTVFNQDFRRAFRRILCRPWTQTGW
T2 sequence (P22909 whole entry): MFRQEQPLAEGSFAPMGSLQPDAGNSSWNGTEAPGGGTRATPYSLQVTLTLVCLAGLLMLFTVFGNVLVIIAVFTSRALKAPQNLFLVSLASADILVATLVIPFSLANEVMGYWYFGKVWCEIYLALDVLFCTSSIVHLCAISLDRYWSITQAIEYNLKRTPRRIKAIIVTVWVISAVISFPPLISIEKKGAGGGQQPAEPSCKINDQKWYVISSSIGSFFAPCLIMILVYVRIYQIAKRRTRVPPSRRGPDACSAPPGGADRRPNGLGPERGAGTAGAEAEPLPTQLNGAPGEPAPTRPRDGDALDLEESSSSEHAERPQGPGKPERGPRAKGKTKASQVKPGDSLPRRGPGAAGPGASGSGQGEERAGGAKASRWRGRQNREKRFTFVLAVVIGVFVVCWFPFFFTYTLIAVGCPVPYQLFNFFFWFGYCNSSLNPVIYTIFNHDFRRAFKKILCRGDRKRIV
Method in brief: as §1

[6] = target: 5-hydroxytryptamine receptor 2B (Homo sapiens) (UniProt P41595); experiment: The dissociation equilibrium constant (pKB=-log KB) of compound was determined against the vascular 5-hydroxytryptamine 2B receptor in the endothelium intact rabbit jugular vein.; details: Oryctolagus cuniculus; target entry is the homologue from another species
[7] = target: Adrenergic receptor alpha-2 (Homo sapiens) (UniProt P08913+P18825+P18089); experiment: The dissociation equilibrium constant (pKB=-log KB) of compound was determined against the Alpha-2 adrenergic receptor; type: protein assay; details: Oryctolagus cuniculus
[8] = target: 5-hydroxytryptamine receptor 2A (Rattus norvegicus, UniProt P14842); experiment: Affinity pKi for 5-hydroxytryptamine 2A receptor was measured in rat cortex homogenates; type: tissue-based
Method in brief: as §1

[9] = Half life of compound was determined in mouse plasma; type: ADME, organism-based
[10] = target: 5-hydroxytryptamine receptor 2A (Homo sapiens) (UniProt P28223); experiment: Dissociation equilibrium constant against the vascular 5-hydroxytryptamine 2A receptor in the rabbit […] aorta; type: tissue-based; details: Oryctolagus cuniculus, target entry is the homologue from another species
[11] = target: Histamine H1 receptor (Homo sapiens) (UniProt P35367); experiment: The dissociation equilibrium constant (pKB=-log KB) of compound was determined against the Histamine H1 receptor in the rabbit thoracic aorta; type: tissue-based; details: Oryctolagus cuniculus, target entry is the homologue from another species
Sequence of Histamine H1 receptor (Homo sapiens) (P35367 whole entry): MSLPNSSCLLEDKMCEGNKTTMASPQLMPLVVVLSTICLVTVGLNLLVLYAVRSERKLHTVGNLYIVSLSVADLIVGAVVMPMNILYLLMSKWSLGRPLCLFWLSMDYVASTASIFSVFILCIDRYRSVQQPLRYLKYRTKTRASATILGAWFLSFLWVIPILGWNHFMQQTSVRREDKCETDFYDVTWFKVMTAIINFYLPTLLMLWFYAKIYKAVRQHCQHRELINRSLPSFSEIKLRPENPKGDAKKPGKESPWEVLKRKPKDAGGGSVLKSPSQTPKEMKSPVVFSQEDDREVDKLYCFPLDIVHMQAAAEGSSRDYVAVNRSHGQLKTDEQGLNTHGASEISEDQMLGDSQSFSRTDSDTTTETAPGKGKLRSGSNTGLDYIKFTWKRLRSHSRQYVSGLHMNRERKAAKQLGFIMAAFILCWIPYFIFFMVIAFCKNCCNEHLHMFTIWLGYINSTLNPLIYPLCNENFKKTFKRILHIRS

Sequence of 5-hydroxytryptamine receptor 7 (Homo sapiens) (P34969 whole entry): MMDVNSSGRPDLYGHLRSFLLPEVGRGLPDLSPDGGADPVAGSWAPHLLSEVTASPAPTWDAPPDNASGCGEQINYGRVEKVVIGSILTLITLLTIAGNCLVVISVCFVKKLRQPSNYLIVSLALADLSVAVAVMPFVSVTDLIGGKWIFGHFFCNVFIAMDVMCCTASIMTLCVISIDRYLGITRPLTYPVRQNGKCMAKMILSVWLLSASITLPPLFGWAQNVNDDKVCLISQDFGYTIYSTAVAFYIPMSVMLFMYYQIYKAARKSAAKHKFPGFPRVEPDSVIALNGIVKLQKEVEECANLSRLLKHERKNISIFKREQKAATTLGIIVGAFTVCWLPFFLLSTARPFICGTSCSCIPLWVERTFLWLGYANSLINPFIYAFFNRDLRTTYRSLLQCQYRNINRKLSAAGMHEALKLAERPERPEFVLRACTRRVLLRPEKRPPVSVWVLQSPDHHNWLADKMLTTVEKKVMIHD
Sequence of 5-hydroxytryptamine receptor 2A (P14842 whole entry): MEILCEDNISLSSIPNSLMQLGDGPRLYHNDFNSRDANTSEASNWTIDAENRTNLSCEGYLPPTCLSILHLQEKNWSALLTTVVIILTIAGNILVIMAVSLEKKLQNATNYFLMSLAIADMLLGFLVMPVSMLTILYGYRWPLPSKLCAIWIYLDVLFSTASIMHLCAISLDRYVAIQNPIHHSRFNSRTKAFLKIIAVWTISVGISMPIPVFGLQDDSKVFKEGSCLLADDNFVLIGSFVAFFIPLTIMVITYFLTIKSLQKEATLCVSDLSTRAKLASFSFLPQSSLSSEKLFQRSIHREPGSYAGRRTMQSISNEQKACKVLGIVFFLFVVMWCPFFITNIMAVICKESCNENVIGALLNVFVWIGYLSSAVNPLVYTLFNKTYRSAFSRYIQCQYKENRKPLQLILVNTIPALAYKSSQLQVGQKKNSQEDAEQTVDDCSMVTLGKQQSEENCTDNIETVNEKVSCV
Sequence of D(2) dopamine receptor (P61169 whole entry): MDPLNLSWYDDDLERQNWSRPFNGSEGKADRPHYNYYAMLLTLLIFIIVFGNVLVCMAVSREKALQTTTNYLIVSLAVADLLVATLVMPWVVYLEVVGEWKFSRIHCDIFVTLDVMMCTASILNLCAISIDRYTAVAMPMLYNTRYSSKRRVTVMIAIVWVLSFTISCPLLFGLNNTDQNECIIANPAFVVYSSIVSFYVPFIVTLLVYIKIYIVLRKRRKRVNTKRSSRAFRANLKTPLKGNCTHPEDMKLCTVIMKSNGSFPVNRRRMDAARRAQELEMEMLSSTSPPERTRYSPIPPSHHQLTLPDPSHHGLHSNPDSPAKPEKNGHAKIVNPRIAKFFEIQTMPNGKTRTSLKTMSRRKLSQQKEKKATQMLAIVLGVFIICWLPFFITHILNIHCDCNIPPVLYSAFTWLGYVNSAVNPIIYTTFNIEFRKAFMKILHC
Sequence of D(1A) dopamine receptor (P18901 whole entry): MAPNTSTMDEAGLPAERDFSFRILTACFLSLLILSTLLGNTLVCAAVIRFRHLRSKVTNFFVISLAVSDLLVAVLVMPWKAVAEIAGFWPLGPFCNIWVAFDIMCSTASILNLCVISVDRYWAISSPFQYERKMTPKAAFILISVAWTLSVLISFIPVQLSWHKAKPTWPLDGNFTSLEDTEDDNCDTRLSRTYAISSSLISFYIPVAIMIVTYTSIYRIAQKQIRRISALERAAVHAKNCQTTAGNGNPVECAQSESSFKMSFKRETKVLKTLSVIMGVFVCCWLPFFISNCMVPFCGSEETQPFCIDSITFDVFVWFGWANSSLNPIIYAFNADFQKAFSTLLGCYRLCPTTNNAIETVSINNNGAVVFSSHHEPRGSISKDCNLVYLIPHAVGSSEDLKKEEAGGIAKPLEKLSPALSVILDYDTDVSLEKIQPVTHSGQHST
Sequence of 5-hydroxytryptamine receptor 2A (Homo sapiens) (P28223 whole entry): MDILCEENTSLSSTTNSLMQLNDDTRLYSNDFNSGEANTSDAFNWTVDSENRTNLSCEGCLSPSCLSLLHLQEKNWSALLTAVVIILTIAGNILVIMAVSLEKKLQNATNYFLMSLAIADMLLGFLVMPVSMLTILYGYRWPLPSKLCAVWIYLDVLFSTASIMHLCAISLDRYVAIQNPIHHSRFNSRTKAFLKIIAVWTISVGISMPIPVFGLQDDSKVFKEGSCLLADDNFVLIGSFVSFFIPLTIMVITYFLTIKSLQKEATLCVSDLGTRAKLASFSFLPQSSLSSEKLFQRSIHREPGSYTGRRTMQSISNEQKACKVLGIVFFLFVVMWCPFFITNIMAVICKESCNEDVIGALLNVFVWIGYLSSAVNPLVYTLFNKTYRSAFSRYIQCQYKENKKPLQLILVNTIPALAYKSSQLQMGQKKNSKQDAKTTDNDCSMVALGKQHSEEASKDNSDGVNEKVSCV
Sequence of 5-hydroxytryptamine receptor 2B (Homo sapiens) (P41595 whole entry): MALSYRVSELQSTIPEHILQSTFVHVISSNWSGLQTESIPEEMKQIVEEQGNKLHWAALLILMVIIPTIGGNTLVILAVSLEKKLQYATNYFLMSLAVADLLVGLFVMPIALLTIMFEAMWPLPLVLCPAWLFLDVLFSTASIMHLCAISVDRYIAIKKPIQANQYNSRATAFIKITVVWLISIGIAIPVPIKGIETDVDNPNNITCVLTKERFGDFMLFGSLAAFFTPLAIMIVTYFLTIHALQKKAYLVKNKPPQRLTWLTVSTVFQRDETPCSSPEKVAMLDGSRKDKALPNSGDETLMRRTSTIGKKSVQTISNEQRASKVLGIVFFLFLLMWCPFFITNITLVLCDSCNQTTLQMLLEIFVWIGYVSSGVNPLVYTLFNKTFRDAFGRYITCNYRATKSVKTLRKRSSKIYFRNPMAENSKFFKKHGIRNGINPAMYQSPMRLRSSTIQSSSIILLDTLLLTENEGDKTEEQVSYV

pKB [1]: < 5
pKB [2]: 5.5
pKB [3]: 5.43
Log Ki (Adrenergic receptor beta): -4.34
Ki (D(1A) dopamine receptor): 32.4 µM
Ki (D(2) dopamine receptor): 10.7 µM
Ki [4]: 9.33 µM
Log Ki [5]: -5.25
pKB [6]: < 5
pKB [7]: < 5
Ki [8]: 7.94 µM
half-life [9]: 12 min
pKB [10]: 5.8
pKB [11]: < 5
Structure (SMILES): CCOC(=O)c1[nH]c2ccc(CCN3C(=O)CNC3=O)cc2c1CCN(C)C
